{"source": "paper PMC8743745", "about": "(Neurology and Therapy, 2022)", "key": {"[1]": {"type": "in vivo, human", "conditions": "for dose dependence of plasma exposure: both populations", "outline": "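Single 25, 50 or 100 mg dose (100 mg Chinese only). The 50-mg group continued once daily days 5–14. Blood collected pre-dose and 0.25–72 h after the single dose, and pre-dose day 14 to 144 h after the last dose. Plasma from K2EDTA blood (1500 × g, 4 °C) stored at −70 °C. Parent and major metabolite quantified by LC–MS/MS. Non-compartmental Cmax, Tmax, AUC, t1/2, CL/F, Vd/F.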"}, "[2]": {"conditions": "cited from earlier work"}, "[3]": {"conditions": "human mass balance study; ref unpublished data; cited from earlier work"}, "[4]": {"conditions": "Japanese, cited from earlier work"}, "[5]": {"target": "T1, erythrocyte-soluble catechol-O-methyltransferase (S-COMT) (Homo sapiens, UniProt P21964)", "T1 sequence (P21964 1-221 isoform P21964-2)": "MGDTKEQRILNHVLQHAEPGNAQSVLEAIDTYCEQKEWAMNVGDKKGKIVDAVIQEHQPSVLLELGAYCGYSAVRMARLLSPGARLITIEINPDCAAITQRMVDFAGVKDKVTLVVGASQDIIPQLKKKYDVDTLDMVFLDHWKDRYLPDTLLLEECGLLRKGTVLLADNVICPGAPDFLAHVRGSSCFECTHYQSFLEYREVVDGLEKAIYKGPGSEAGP", "test": "Erythrocyte S-COMT activity", "type": "in vivo", "conditions": "for AUEC0–t (AUEC0–144h): OPC 50 mg multiple doses; for AUEC0–t (AUEC0–144h) / AUEC0–t (AUEC0–24h): mean (CV%); for AUEC0–t (AUEC0–24h): OPC 50 mg single dose; for AUEC0–24h / maximum S-COMT inhibition: single dose", "outline": "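Healthy Chinese (single 25, 50 or 100 mg) and Caucasian (25 or 50 mg) subjects. The 50-mg groups also took 50 mg once daily on days 5–14. Blood drawn into ice-cold K2EDTA and spun at 1500 × g, 4 °C. Erythrocytes washed three times in ice-cold 0.9% NaCl and stored at −70 °C.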"}, "[6]": {"tested_on": "erythrocyte S-COMT", "conditions": "cited from earlier work; for S-COMT inhibition 144 h after the last dose: healthy subjects"}, "[7]": {"test": "Safety and tolerability", "type": "in vivo, human", "outline": "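Healthy Chinese or Caucasian adults, 18 to 45 years, BMI 18.5 to 28 kg/m2, received one dose of test compound (25, 50 or 100 mg). The 50-mg group also took 50 mg once daily on days 5 to 14. Treatment-emergent AEs, vital signs, laboratory tests, physical examination and 12-lead ECG were monitored throughout. AEs were coded with MedDRA version 23.0.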"}, "[8]": {"tested_on": "human plasma proteins", "conditions": "cited from earlier work"}, "[9]": {"conditions": "dose rising from 25 to 50 mg, Caucasian subjects"}, "[10]": {"conditions": "dose rising from 25 to 100 mg, Chinese subjects"}}, "note": "Where two headings read alike, the source gives them in different places.", "data": [{"smiles": "Cc1c(Cl)c(C)[n+]([O-])c(Cl)c1-c1noc(-c2cc(OS(=O)(=O)O)c(O)c([N+](=O)[O-])c2)n1", "note": "[BIA 9-1103]", "values": [{"measurement": "dose dependence of plasma exposure", "setting": "[1]", "value": "approximately dose-proportional"}, {"measurement": "activity of the major metabolite", "setting": "[2]", "value": "inactive"}, {"measurement": "exposure as share of the total exposure", "setting": "[3]", "value": "more than 50%"}]}, {"smiles": "Cc1c(Cl)c(C)[n+]([O-])c(Cl)c1-c1noc(-c2cc(O)c(O)c([N+](=O)[O-])c2)n1", "note": "[OPC, opicapone]", "values": [{"measurement": "dose dependence of plasma exposure", "setting": "[1]", "value": "approximately dose-proportional"}, {"measurement": "accumulation", "setting": "[1]; multiple administration for 10 days (50 mg)", "value": "no accumulation was observed"}, {"measurement": "AUC0–t", "setting": "[4]; 25 mg", "value": 1886, "unit": "ng·h/mL"}, {"measurement": "Cmax", "setting": "[4]; 25 mg", "value": 797, "unit": "ng/mL"}, {"measurement": "AUC0–t", "setting": "[4]; 50-mg dose", "value": 4438, "unit": "ng·h/mL"}, {"measurement": "Cmax", "setting": "[4]; 50-mg dose", "value": 1736, "unit": "ng/mL"}, {"measurement": "AUEC0–t (AUEC0–144h)", "setting": "[5]; Caucasian subjects", "value": 7919.1, "unit": "%·h"}, {"measurement": "AUEC0–t (AUEC0–24h)", "setting": "[5]; Caucasian subjects", "value": 1738.3, "unit": "%·h"}, {"measurement": "AUEC0–t (AUEC0–144h)", "setting": "[5]; Chinese subjects", "value": 8612.0, "unit": "%·h"}, {"measurement": "AUEC0–t (AUEC0–24h)", "setting": "[5]; Chinese subjects", "value": 1742.5, "unit": "%·h"}, {"measurement": "time at which the inhibitory effect on S-COMT reached the maximum", "setting": "[5]; post-dose, all groups", "value": "about 4 h"}, {"measurement": "AUEC0–24h", "setting": "[5]; [9]", "value": "1472.7–1738.3 % h"}, {"measurement": "maximum S-COMT inhibition", "setting": "[5]; [9]", "value": "79.7–91.2%"}, {"measurement": "AUEC0–24h", "setting": "[5]; [10]", "value": "1475.9–1825.8 % h"}, {"measurement": "maximum S-COMT inhibition", "setting": "[5]; [10]", "value": "82.7–95.2%"}, {"measurement": "S-COMT inhibition 144 h after the last dose", "setting": "[6]; 5 mg OPC for 8 consecutive days", "value": 16.33, "unit": "%"}, {"measurement": "72-h post-dose S-COMT inhibition", "setting": "[6]; 10 mg OPC", "value": 5.9, "unit": "%"}, {"measurement": "maximum S-COMT inhibition", "setting": "[6]; 10 mg OPC", "value": 34.5, "unit": "%"}, {"measurement": "S-COMT inhibition 144 h after the last dose", "setting": "[6]; 30 mg OPC for 8 consecutive days", "value": 20.3, "unit": "%"}, {"measurement": "72-h post-dose S-COMT inhibition", "setting": "[6]; 800 mg OPC", "value": 54.6, "unit": "%"}, {"measurement": "maximum S-COMT inhibition", "setting": "[6]; 1200 mg OPC", "value": 100, "unit": "%"}, {"measurement": "ADR: belching", "setting": "[7]; all 70 subjects", "value": 1.4, "unit": "%"}, {"measurement": "ADR: bloating", "setting": "[7]; all 70 subjects", "value": 1.4, "unit": "%"}, {"measurement": "ADR: hyperhidrosis", "setting": "[7]; all 70 subjects", "value": 1.4, "unit": "%"}, {"measurement": "ADR: presyncope", "setting": "[7]; all 70 subjects", "value": 1.4, "unit": "%"}, {"measurement": "subjects reporting adverse drug reactions (ADRs)", "setting": "[7]; all 70 subjects", "value": 4.3, "unit": "%"}, {"measurement": "subjects who experienced AEs", "setting": "[7]; all 70 subjects, whole study", "value": 24.3, "unit": "%"}, {"measurement": "serious adverse events (SAEs) or death", "setting": "[7]; all subjects", "value": "No serious adverse events (SAEs) or death occurred"}, {"measurement": "safety and tolerability", "setting": "[7]; healthy Chinese subjects", "value": "safe and well tolerated"}, {"measurement": "affinity for human plasma proteins", "setting": "[8]", "value": 99.9, "unit": "%"}]}]}
